Measured values as given in ChEMBL document CHEMBL3124932, “Design, synthesis and evaluation of genistein-O-alkylbenzylamines as potential multifunctional agents for the treatment of Alzheimer's disease” (Eur J Med Chem, 2014).
Calls of active or inactive are those of the source.

Columns and labels:
[1] = Antioxidant activity assessed as trolox equivalent of APPH-induced radical scavenging activity at 1 to 10 uM preincubated for 15 mins followed by AAPH challenge measured every minute for 90 minutes by ORAC fluorescence assay; type: functional
In short: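 ORAC-FL in phosphate buffer pH 7.4. Samples (1–10 µM) preincubated with fluorescein (150 nM final) 15 min at 37 °C, then AAPH (12 mM final) added. Fluorescence (ex 485/em 535 nm) read each minute for 90 min. Net AUC over blank converted to Trolox equivalents using a 1–8 µM Trolox curve. Duplicates, at least 3 independent assays.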

[2] = molecular target: Butyrylcholinesterase (Rattus norvegicus) (UniProt Q9JKC1); assay: Inhibition of rat serum BuChE using butyrylthiocholine iodide as substrate at 50 uM after 15 mins by Ellman's method
In short: (§1)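 Modified Ellman assay in phosphate buffer pH 7.4. Enzyme sources: AChE from 5% rat cortex homogenate, preincubated 5 min with iso-OMPA to block BuChE; BuChE from 25% rat serum. Substrates were acetylthiocholine or butyrylthiocholine iodide. Compounds incubated 15 min at 37 °C, then DTNB added; A405 read. IC50 derived; triplicate, 3 independent experiments; "no active" means under 5% inhibition at 50 µM.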

Acetylcholinesterase [3] = molecular target: T1, Acetylcholinesterase (Rattus norvegicus, UniProt P37136); assay: Inhibition of rat cortex homogenate AchE using acetylthiocholine iodide as substrate after 15 mins by Ellman's method
T1 sequence (P37136 whole entry): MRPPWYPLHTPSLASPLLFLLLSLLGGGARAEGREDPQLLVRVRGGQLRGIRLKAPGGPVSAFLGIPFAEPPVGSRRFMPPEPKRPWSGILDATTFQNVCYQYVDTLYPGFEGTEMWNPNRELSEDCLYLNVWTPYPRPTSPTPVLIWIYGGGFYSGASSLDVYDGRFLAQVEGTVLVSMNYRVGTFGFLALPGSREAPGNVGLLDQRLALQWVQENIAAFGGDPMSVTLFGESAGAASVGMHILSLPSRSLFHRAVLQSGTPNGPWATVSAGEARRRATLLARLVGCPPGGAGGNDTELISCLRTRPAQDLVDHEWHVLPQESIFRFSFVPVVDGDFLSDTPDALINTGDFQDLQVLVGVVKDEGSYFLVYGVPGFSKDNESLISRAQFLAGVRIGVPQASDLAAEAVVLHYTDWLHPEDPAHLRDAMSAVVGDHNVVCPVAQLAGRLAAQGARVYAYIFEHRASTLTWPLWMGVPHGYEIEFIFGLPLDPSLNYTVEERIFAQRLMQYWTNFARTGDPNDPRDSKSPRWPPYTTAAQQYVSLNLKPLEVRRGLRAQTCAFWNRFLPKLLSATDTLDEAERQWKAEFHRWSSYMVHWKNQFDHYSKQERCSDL

Mus musculus [4] = assay: Cognition enhancing effect against scopolamine-induced memory deficit in Kunming mouse assessed as increase in latency time at 5 mg/kg, po administered 1 hr before training followed by scopolamine challenge for 7 days measured after 24 hrs by step-down passive avoidance test; type: functional, organism-based; parameters: dose 5 mg/kg
In short: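 Kunming mice (18–22 g, six weeks old, either sex), 10 per group. Drug in vegetable oil given orally 1 h before training, with scopolamine (3 mg/kg i.p., in 0.9% saline) 30 min later. Behavioural testing one day after 7 days of treatment. Training: 0.5 mA, 2 s foot shock on stepping down from a block. Step-down latency measured 24 h later, 300 s cut-off. Mean ± SEM.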

Acetylcholinesterase [5] = molecular target: Acetylcholinesterase (Electrophorus electricus, UniProt O42275); assay: Inhibition of electric eel AchE using acetylthiocholine iodide as substrate after 15 mins by Ellman's method
Acetylcholinesterase [6] = molecular target: T2, Acetylcholinesterase (Homo sapiens, UniProt P22303); assay: Inhibition of human erythrocytes AchE using acetylthiocholine iodide as substrate at 50 uM after 15 mins by Ellman's method
In short: (§2)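 Modified Ellman assay with purified eel or human erythrocyte AChE (0.05 U/mL final) in phosphate buffer pH 8.0. Compound and enzyme incubated 15 min at 37 °C with acetylthiocholine iodide, then DTNB added; absorbance read at 412 nm. IC50 is the concentration giving 50% inhibition. Assays in triplicate, 3 independent experiments; "no active" means under 5% inhibition at 50 µM.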

[7] = molecular target: Acetylcholinesterase (Electrophorus electricus) (UniProt O42275); assay: Inhibition of electric eel AchE using acetylthiocholine iodide as substrate at 50 uM after 15 mins by Ellman's method; in short: as §2
[8] = molecular target: T3, Acetylcholinesterase (Rattus norvegicus) (UniProt P37136); assay: Inhibition of rat cortex homogenate AchE using acetylthiocholine iodide as substrate at 50 uM after 15 mins by Ellman's method; in short: as §1
T3 sequence (whole entry): T1 sequence (P37136 whole entry)

[9] = molecular target: Amyloid-beta precursor protein (Homo sapiens) (UniProt P05067); assay: Inhibition of Cu2+-induced amyloid beta (1 to 42) (unknown origin) aggregation at 25 uM after 24 hrs by thioflavin T fluorescence method
In short: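 Aβ1-42 (25 µM final, HFIP-pretreated) with an equimolar amount of Cu2+ (25 µM) in HEPES pH 6.6 with 150 mM NaCl. Incubated with or without compound (10–35 µM final) 24 h at 37 °C. ThT in glycine-NaOH pH 8.5 added, fluorescence ex 446/em 490 nm. DMSO 12.5% final. Percent inhibition relative to no-inhibitor wells; triplicate, mean of 3 independent experiments.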

Mus musculus [10] = assay: Cognition enhancing effect against scopolamine-induced memory deficit in po dosed Kunming mouse assessed as increase in latency time administered 1 hr before training followed by scopolamine challenge for 7 days measured after 24 hrs by step-down passive avoidance test; type: functional, organism-based
In short: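 Kunming mice, six weeks old, 18–22 g, either sex, n=10 per group. Oral dosing at 2, 6, 18 or 3, 9, 27 mg/kg in vegetable oil, 1 h before training; vehicle as negative control. Scopolamine (3 mg/kg i.p., in saline) given 30 min later. Behavioural testing after 7 days of treatment. Step-down training used a 0.5 mA, 2 s foot shock. Latency measured 24 h later, cut-off 300 s; mean ± SEM.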

[11] = molecular target: Amyloid-beta precursor protein (Homo sapiens) (UniProt P05067); assay: Induction of amyloid beta (1 to 42) (unknown origin) disaggregation assessed as reduction of Cu2+-induced amyloid beta fibril formation at 25 uM after 24 hrs by thioflavin T fluorescence method; parameters: scale not given: the % may be the effect or the level left
In short: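 Aβ1-42 (25 µM final, HFIP-pretreated) and Cu2+ (25 µM) in HEPES pH 6.6 with 150 mM NaCl, incubated 24 h at 37 °C. Test compound (25 µM final) then added for a further 24 h at 37 °C, wells sealed. Read by ThT in glycine-NaOH pH 8.5 (ex 446/em 490 nm). DMSO 12.5% final; triplicate.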

[12] = molecular target: Amyloid-beta precursor protein (Homo sapiens) (UniProt P05067); assay: Inhibition of self-induced amyloid beta (1 to 42) (unknown origin) aggregation at 25 uM after 24 hrs by thioflavin T fluorescence method
In short: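 HFIP-pretreated Aβ1-42 (25 µM final) incubated with compound (10–50 µM) in 50 mM phosphate pH 7.4 for 24 h at 37 °C, wells sealed. ThT in glycine-NaOH pH 8.5 added; fluorescence ex 446/em 490 nm. DMSO 12.5% final. Percent inhibition relative to peptide without inhibitor; triplicate, mean of 3 independent experiments.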

Acetylcholinesterase [13] = molecular target: T2, Acetylcholinesterase; assay: Inhibition of human erythrocytes AchE using acetylthiocholine iodide as substrate after 15 mins by Ellman's method

Acetylcholinesterase (Electrophorus electricus, UniProt O42275), sequence (O42275 whole entry): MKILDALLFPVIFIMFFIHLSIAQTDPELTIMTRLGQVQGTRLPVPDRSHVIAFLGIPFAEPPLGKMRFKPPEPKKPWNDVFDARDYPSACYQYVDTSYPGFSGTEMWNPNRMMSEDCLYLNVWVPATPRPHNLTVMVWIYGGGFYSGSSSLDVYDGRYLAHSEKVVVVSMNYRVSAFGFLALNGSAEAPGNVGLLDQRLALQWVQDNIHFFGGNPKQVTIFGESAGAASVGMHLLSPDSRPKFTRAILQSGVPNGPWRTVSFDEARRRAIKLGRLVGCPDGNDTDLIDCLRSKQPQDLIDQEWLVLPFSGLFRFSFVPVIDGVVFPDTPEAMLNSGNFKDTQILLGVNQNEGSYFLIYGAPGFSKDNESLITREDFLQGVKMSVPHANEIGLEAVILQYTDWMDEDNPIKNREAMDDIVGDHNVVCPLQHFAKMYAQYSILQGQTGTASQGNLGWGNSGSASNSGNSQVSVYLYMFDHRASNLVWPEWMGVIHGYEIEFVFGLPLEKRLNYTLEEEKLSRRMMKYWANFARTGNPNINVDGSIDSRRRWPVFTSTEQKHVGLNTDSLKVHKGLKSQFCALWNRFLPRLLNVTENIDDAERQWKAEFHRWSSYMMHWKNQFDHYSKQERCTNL
T2 sequence (P22303 whole entry): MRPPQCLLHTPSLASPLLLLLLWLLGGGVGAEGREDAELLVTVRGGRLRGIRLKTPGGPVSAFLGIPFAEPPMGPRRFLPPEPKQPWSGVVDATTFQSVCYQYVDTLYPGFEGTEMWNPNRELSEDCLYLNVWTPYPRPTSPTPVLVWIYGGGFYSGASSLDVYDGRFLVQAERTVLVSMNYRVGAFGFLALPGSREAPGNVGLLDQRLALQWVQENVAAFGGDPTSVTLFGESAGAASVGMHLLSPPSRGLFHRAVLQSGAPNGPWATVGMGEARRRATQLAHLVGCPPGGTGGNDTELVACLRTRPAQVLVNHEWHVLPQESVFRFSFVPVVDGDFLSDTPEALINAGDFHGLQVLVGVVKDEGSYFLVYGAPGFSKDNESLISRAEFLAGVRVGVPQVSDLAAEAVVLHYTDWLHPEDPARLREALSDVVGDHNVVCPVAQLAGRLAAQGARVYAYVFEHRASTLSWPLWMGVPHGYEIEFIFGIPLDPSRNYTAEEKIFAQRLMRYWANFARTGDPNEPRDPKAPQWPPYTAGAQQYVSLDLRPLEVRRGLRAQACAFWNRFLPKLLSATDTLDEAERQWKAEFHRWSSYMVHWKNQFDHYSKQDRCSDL
Amyloid-beta precursor protein (Homo sapiens), sequence (P05067 whole entry): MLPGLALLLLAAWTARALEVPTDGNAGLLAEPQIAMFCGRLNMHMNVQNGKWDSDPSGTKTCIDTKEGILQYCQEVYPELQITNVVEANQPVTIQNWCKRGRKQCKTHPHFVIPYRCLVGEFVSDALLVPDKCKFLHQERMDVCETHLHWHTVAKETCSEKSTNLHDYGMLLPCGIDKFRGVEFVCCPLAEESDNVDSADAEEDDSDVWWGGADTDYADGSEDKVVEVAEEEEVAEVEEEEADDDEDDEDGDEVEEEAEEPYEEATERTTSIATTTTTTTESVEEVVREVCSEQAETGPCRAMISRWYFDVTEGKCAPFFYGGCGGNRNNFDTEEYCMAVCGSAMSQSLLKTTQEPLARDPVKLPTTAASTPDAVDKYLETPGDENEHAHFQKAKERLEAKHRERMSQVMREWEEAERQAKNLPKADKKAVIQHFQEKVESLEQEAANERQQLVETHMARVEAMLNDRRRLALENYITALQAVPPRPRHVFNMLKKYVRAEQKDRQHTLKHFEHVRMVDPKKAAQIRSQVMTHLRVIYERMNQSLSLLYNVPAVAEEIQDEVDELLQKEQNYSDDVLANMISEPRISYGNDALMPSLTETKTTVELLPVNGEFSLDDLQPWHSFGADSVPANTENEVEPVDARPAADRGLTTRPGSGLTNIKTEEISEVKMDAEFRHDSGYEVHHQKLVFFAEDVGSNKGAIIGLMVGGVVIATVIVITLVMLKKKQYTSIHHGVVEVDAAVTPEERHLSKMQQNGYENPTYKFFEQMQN
Butyrylcholinesterase (Rattus norvegicus), sequence (Q9JKC1 as listed by the source): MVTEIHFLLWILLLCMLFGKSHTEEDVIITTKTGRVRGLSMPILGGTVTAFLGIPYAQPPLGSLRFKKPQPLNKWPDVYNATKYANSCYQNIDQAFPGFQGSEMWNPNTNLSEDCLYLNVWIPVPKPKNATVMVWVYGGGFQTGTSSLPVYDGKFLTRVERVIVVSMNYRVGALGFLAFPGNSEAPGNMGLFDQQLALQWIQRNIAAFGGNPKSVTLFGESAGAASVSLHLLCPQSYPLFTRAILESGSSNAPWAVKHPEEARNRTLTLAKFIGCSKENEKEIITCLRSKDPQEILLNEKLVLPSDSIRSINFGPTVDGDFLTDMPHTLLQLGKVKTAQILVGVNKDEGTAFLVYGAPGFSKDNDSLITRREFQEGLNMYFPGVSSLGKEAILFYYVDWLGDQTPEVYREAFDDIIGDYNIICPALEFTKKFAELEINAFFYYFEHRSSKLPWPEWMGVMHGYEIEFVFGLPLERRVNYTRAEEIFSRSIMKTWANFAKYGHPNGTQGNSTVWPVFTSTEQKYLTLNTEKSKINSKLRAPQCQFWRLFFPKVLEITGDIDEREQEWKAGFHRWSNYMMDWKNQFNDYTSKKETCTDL
Acetylcholinesterase (Electrophorus electricus), sequence (O42275 24-633 limits assumed): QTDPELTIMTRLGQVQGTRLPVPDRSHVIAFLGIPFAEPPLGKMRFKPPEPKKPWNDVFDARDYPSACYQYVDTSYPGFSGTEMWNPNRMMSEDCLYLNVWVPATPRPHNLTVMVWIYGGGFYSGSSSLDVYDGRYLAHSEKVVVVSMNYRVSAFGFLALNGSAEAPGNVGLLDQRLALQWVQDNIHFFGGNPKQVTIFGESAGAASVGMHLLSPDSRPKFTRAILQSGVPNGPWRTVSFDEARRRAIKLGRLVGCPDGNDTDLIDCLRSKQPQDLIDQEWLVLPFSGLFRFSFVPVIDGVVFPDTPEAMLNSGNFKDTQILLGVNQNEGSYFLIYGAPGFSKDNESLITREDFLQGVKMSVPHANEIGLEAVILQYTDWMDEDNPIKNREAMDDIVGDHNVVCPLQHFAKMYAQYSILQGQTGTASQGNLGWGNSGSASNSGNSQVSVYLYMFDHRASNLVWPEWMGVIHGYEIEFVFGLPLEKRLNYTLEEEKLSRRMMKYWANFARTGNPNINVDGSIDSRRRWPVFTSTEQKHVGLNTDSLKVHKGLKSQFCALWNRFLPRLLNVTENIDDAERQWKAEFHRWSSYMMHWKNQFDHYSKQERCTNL

| SMILES | Activity [1] | inhibition [2] [%] | IC50 (Acetylcholinesterase [3]) [µM] | other results |
| --- | --- | --- | --- | --- |
| CN(CCCCCCOc1cc(O)c2c(=O)c(-c3ccc(O)cc3)coc2c1)Cc1ccccc1 | 0.65 | < 5 | 4.24 |  |
| CCN(CCCCOc1cc(O)c2c(=O)c(-c3ccc(O)cc3)coc2c1)Cc1ccccc1OC | 1.06 | 7.7 | 0.83 |  |
| COc1cc2c(cc1OC)C(=O)C(CC1CCN(Cc3ccccc3)CC1)C2 (configuration not stated) |  |  |  | Activity (Mus musculus [4]): Active |
| CCN(CCCCCCOc1ccc(-c2coc3cc(OCCCCCCN(CC)Cc4ccccc4OC)cc(O)c3c2=O)cc1)Cc1ccccc1OC | 0.13 | 11.6 | 0.51 | IC50 (Acetylcholinesterase [5]): 3.79 µM |
| CCN(CCCOc1cc(O)c2c(=O)c(-c3ccc(O)cc3)coc2c1)Cc1ccccc1 | 1.12 | 9.9 | 1.42 |  |
| CCN(CCCCCCOc1cc(O)c2c(=O)c(-c3ccc(O)cc3)coc2c1)Cc1ccccc1OC | 0.56 | < 5 | 0.53 |  |
| COc1ccccc1CN(C)CCCCCCOc1cc(O)c2c(=O)c(-c3ccc(O)cc3)coc2c1 | 2.7 | < 5 | 3.19 |  |
| CCN(CCCOc1cc(O)c2c(=O)c(-c3ccc(O)cc3)coc2c1)Cc1ccccc1OC | 1.02 | < 5 | 0.47 |  |
| O=c1c(-c2ccc(O)cc2)coc2cc(O)cc(O)c12 | 5 | < 5 |  | inhibition (Acetylcholinesterase [6]): < 5%; inhibition [7]: < 5%; inhibition [8]: < 5% |
| COc1ccccc1CN(C)CCCCOc1cc(O)c2c(=O)c(-c3ccc(O)cc3)coc2c1 | 1.56 | < 5 | 5.55 |  |
| CN(CCCCCCOc1ccc(-c2coc3cc(O)cc(O)c3c2=O)cc1)Cc1ccccc1 | 0.3 | 7.7 | 3.54 |  |
| CN(CCCOc1cc(O)c2c(=O)c(-c3ccc(O)cc3)coc2c1)Cc1ccccc1 | 0.89 | 7.4 | 36.3 |  |
| CCN(CCCCOc1cc(O)c2c(=O)c(-c3ccc(O)cc3)coc2c1)Cc1ccccc1 | 2.4 | 10.4 | 2.42 |  |
| CCN(CCCOc1ccc(-c2coc3cc(O)cc(O)c3c2=O)cc1)Cc1ccccc1OC | 0.64 | 17.6 | 16 |  |
| CCN(CCCCCCOc1ccc(-c2coc3cc(O)cc(O)c3c2=O)cc1)Cc1ccccc1OC | 0.38 | < 5 | 1.69 |  |
| COc1cc(/C=C/C(=O)CC(=O)/C=C/c2ccc(O)c(OC)c2)ccc1O |  |  |  | inhibition [9]: 64% |
| CN(CCCOc1ccc(-c2coc3cc(O)cc(O)c3c2=O)cc1)Cc1ccccc1 | 0.46 | < 5 | 49.3 |  |
| COc1ccccc1CN(C)CCCOc1ccc(-c2coc3cc(O)cc(O)c3c2=O)cc1 | 0.62 | < 5 | 37.4 |  |
| CCN(CCCOc1ccc(-c2coc3cc(O)cc(O)c3c2=O)cc1)Cc1ccccc1 | 0.58 | 11.6 | 42.8 |  |
| CN(CCCCOc1cc(O)c2c(=O)c(-c3ccc(O)cc3)coc2c1)Cc1ccccc1 | 1 | 8.9 | 54.5 |  |
| CCN(CCCCCCOc1cc(O)c2c(=O)c(-c3ccc(O)cc3)coc2c1)Cc1ccccc1 | 1.2 | < 5 | 0.35 | Activity (Mus musculus [10]): Dose-dependent effect; Activity [11]: 36.1%; inhibition [9]: 72.1%; inhibition [12]: 34.3%; IC50 (Acetylcholinesterase [13]): 5.8 µM; IC50 (Acetylcholinesterase [5]): 4.98 µM |
| COc1ccccc1CN(C)CCCCOc1ccc(-c2coc3cc(O)cc(O)c3c2=O)cc1 | 1.1 | 9.7 | 5.31 |  |
| CCN(CCCOc1ccc(-c2coc3cc(OCCCN(CC)Cc4ccccc4OC)cc(O)c3c2=O)cc1)Cc1ccccc1OC | 0.49 | 12.5 | 0.21 | IC50 (Acetylcholinesterase [5]): 0.16 µM |
| CCN(CCCCOc1ccc(-c2coc3cc(OCCCCN(CC)Cc4ccccc4)cc(O)c3c2=O)cc1)Cc1ccccc1 | 0.26 | 10.3 | 0.9 |  |
| COc1ccccc1CN(C)CCCOc1cc(O)c2c(=O)c(-c3ccc(O)cc3)coc2c1 | 1.05 | < 5 | 13.5 |  |
| CCN(CCCCCCOc1ccc(-c2coc3cc(O)cc(O)c3c2=O)cc1)Cc1ccccc1 | 0.29 | < 5 | 38.4 |  |
| CCN(CCCCOc1ccc(-c2coc3cc(O)cc(O)c3c2=O)cc1)Cc1ccccc1OC | 1.1 | 6.7 | 1.45 | Activity (Mus musculus [10]): Dose-dependent effect; Activity [11]: 39.2%; inhibition [9]: 71.9%; inhibition [12]: 24.6%; IC50 (Acetylcholinesterase [13]): 3.88 µM; IC50 (Acetylcholinesterase [5]): 15.9 µM |
| COc1ccccc1CN(C)CCCCCCOc1ccc(-c2coc3cc(O)cc(O)c3c2=O)cc1 | 0.4 | < 5 | 5.62 |  |
| CCN(CCCCOc1ccc(-c2coc3cc(O)cc(O)c3c2=O)cc1)Cc1ccccc1 | 0.6 | < 5 | 12.8 |  |
| CN(CCCCOc1ccc(-c2coc3cc(O)cc(O)c3c2=O)cc1)Cc1ccccc1 | 0.32 | 10.8 | 3.79 |  |
